Assay [1] concerns Rattus norvegicus. The assay is described as follows: The control period of compound (microg of Fe/h) for biliary excretion of Iron after intravenous administration to the rats. The assay is classed as functional, Bile. The method in brief: (§1)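 Normal (untreated) rats under pentobarbital anesthesia, bile duct cannulated with PE-10 tubing. Bile collected 30 min for the control rate, then chelator given 0.2 mmol/kg iv by tail vein in deionized water, pH about 7 with sodium bicarbonate, and bile collected a further 2 h. Bile mass measured and iron determined by atomic absorption spectrometry; rate expressed per hour. Controls received pentobarbital only.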

The subject of assay [2] is Rattus norvegicus. Description: The treatment period of compound (microg of Fe/h) for biliary excretion of Iron after intravenous administration to the rats. The class given is functional, Bile. The method in brief:
as §1

In assay [3] the test system is Rattus norvegicus. Description: The treatment period of compound (microg of Fe/15h) for urinary excretion of Iron after intravenous administration to the rats. The class given is functional, Urine. Put shortly:
(§2)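 Unloaded normal rats, each serving as its own control, housed in metabolic cages. Control day: 1 mL distilled water/200 g body weight iv, urine collected 15 h (5 p.m.–8 a.m.) and analyzed for iron. Next day: chelator 0.2 mmol/kg iv by tail vein under ether anesthesia in 1 mL deionized water, pH about 7 with sodium bicarbonate; urine again collected 15 h for iron.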

The test system of assay [4] is Rattus norvegicus. Description: The control period of compound (microg of Fe/15h) for urinary excretion of Iron after intravenous administration to the rats. The class given is functional, Urine. The method in brief: as §2
In assay [5] the test system is Rattus norvegicus. Description: The treatment period of compound (microg of Fe/15h) for urinary excretion of Iron after peroral administration to the rats. The class given is functional, Urine. Put shortly:
(§3)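 Unloaded normal rats in metabolic cages act as their own controls. Food is withdrawn at 5 p.m. on both days. Control day: 1 mL distilled water po, urine collected until 8 a.m. (15 h), food returned, urine analyzed for iron. Treatment day: chelator 1 mmol/kg po in 1 mL distilled water, then another 15 h urine collection for iron analysis.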

Assay [6] relates to Rattus norvegicus. Description: The control period of compound (microg of Fe/15h) for urinary excretion of Iron after peroral administration to the rats. The class given is functional, Urine. Put shortly:
as §3

In turn, `O=c1cc(CO)occ1O` [KOJIC ACID] returned a Control period in the assay on Rattus norvegicus [1] of 0.31. In the assay with Rattus norvegicus [2], this compound registered a Treatment period of 0.28.
Consider `Cc1c(O)c(=O)ccn1C` [DEFERIPRONE], for which the Treatment period in the assay with Rattus norvegicus [3] is 8370 ng of Fe/15 h; in the assay with Rattus norvegicus [5] it was 17400 ng of Fe/15 h; with Rattus norvegicus [2] it was 4.78. The Control period with Rattus norvegicus [4] was 490 ng of Fe/15 h; in the assay with Rattus norvegicus [1], 0.36; in the assay with Rattus norvegicus [6], 400 ng of Fe/15 h.
Compound `O=C(O)c1cc(=O)c(O)co1` gave a Control period with Rattus norvegicus [1] of 0.35. In addition, the Treatment period with Rattus norvegicus [2] stood at 0.46.
Regarding `Cn1cc(O)c(=O)cc1C(=O)O`, the Treatment period in the assay on Rattus norvegicus [3] was 6830 ng of Fe/15 h; with Rattus norvegicus [5], 6740 ng of Fe/15 h; with Rattus norvegicus [2] it was 5.87. Besides, the Control period was 410 ng of Fe/15 h in the assay with Rattus norvegicus [4], 0.34 with Rattus norvegicus [1] and 497 ng of Fe/15 h with Rattus norvegicus [6].
Take `O=c1cc(CO)n(CCS(=O)(=O)O)cc1O`: the Treatment period in the assay with Rattus norvegicus [3] is 2200 ng of Fe/15 h; in the assay on Rattus norvegicus [5], 350 ng of Fe/15 h; in the assay with Rattus norvegicus [2] it was 9.96. Moreover, the Control period with Rattus norvegicus [4] is 504 ng of Fe/15 h; in the assay on Rattus norvegicus [1] it was 0.35; in the assay on Rattus norvegicus [6], 296 ng of Fe/15 h.

These data come from ChEMBL document CHEMBL1127750, “Enhancement of iron excretion via monoanionic 3-hydroxypyrid-4-ones” (1994).
